From ChEMBL document CHEMBL2086356, “Identification of a novel family of BRAF(V600E) inhibitors” (J Med Chem, 2012)
Activity calls are given as the source filed them. The calls are words filed in the database; no cut-off is given here.

Experiments:
[1] = target: T1, Serine/threonine-protein kinase B-raf (Homo sapiens, UniProt P15056); assay: Inhibition of human 6x-His tagged wild type BRAF expressed in Sf9 cells by ELISA based kinase assay
Summary of the method: (§1)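 Enzyme at about 28–30 nM was preincubated with compound for 1 h at RT, then added to glutathione-plate-bound GST-MEK-His (50 μg/mL). Reaction in HEPES pH 7.0 with MgCl2 and 100 μM ATP ran 30 min at 37 °C. Read-out was anti-phospho-MEK1/2 then HRP chemiluminescence. Run in duplicate or triplicate; IC50 from a four-parameter logistic fit.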

[2] = species on record: Homo sapiens; assay: Selectivity ratio of IC50 for human 6x-His tagged wild type BRAF to IC50 for human 6x-His tagged BRAF V600E mutant
[3] = target: Serine/threonine-protein kinase B-raf (Homo sapiens, UniProt P15056, V600E); assay: Inhibition of human 6x-His tagged BRAF V600E mutant expressed in Sf9 cells by ELISA based kinase assay; summary of the method: as §1
[4] = species on record: Homo sapiens; assay: Antiproliferative activity against human 451LU cells harboring BRAF V600E mutant by MTS assay; type: functional, cell-based
Summary of the method: (§2)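 451Lu melanoma cells were grown in DMEM with 5% FBS, and primary melanocytes (FOM) and fibroblasts (FF) were taken from neonatal foreskin epidermis. Cells were seeded at 5000/well, left to adhere overnight, then exposed to rising compound doses or DMSO for 72 h. Read-out was MTS absorbance at 490 nm, normalized to DMSO wells. At least 4 wells per condition; experiment done in triplicate.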

[5] = Inhibition of GSK3 assessed as residual activity at 1 uM
[6] = system: FOM; assay: Antiproliferative activity against human FOM cells by MTS assay; type: functional, cell-based; summary of the method: as §2
[7] = system: Serine/threonine-protein kinase B-raf (Homo sapiens), P15056 [V600E]; assay: Inhibition of human 6x-His tagged BRAF V600E mutant expressed in Sf9 cells assessed as residual activity at 1 uM by ELISA based kinase assay
Summary of the method: (§3)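 Single-point ELISA kinase assay at 1 μM inhibitor, reading phospho-MEK on immobilized GST-MEK-His. CRAF at 20–30 nM enzyme with 100 μM ATP; BRAF WT or V600E kinase domain (Sf9-expressed, 6xHis) under the same assay conditions. Remaining activity reported as mean of n = 3.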

[8] = target: Serine/threonine-protein kinase pim-1 (Homo sapiens) (UniProt P11309); assay: Inhibition of PIM1 assessed as residual activity at 1 uM
[9] = target: Phosphatidylinositol 4,5-bisphosphate 3-kinase catalytic subunit gamma isoform (Homo sapiens) (UniProt P48736); assay: Inhibition of PI3Kgamma assessed as residual activity at 1 uM
[10] = system: FF2508; assay: Antiproliferative activity against human FF2508 cells by MTS assay; type: functional, cell-based; summary of the method: as §2
[11] = target: Serine/threonine-protein kinase PAK 1 (Homo sapiens) (UniProt Q13153); assay: Inhibition of PAK1 assessed as residual activity at 1 uM
[12] = target: Phosphatidylinositol 4,5-bisphosphate 3-kinase catalytic subunit alpha isoform (Homo sapiens) (UniProt P42336); assay: Inhibition of PI3Kalpha assessed as residual activity at 1 uM
[13] = target: T1, Serine/threonine-protein kinase B-raf; assay: Inhibition of human 6x-His tagged wild type BRAF expressed in Sf9 cells assessed as residual activity at 1 uM by ELISA based kinase assay; summary of the method: as §3
[14] = target: RAF proto-oncogene serine/threonine-protein kinase (Homo sapiens) (UniProt P04049); assay: Inhibition of CRAF assessed as residual activity at 1 uM by ELISA based kinase assay; summary of the method: as §3
[15] = Inhibition of p70S6K assessed as residual activity at 1 uM by scintillation counter in presence of gamma-P32 ATP
Summary of the method: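 p70S6K (20 nM) was preincubated with inhibitor at RT in 20 mM MOPS, 30 mM MgCl2, 0.8 μg/μL BSA, 5% DMSO, pH 7.0, with S6 kinase/Rsk2 peptide (3.6 μM). After 15 min, ATP was added to 100 μM with γ-32P ATP and run 30 min. Product was captured on P81 paper, washed with phosphoric acid, and counted by scintillation. Remaining activity was measured at 1 μM, mean of n = 3.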

[16] = system: Serine/threonine-protein kinase B-raf (Homo sapiens), P15056 [V600E]; assay: Inhibition of B-Raf V600E mutant-mediated MEK phosphorylation in human 451LU cells by Western blotting

Serine/threonine-protein kinase B-raf (Homo sapiens, UniProt P15056, V600E), sequence (P15056 2-766 V600E limits assumed): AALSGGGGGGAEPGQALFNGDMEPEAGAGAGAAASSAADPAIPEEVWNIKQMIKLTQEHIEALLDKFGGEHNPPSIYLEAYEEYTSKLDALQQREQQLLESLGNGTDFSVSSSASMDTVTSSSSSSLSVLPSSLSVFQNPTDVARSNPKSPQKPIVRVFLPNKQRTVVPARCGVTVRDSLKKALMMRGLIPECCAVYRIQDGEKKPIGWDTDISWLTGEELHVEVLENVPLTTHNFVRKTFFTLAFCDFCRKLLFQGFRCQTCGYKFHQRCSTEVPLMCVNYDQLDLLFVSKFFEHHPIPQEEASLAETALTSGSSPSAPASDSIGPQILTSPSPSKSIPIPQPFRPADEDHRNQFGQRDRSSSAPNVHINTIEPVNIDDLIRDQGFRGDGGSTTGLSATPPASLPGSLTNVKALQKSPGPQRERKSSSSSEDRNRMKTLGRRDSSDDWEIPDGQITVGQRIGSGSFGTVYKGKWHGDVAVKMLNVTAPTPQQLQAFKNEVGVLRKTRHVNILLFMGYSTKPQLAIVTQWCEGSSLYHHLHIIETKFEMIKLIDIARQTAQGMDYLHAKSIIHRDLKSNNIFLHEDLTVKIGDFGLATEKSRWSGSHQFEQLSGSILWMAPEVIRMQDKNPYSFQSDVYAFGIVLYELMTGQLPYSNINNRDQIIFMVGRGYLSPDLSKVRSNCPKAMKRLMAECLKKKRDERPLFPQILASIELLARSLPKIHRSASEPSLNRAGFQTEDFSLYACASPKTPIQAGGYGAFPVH
T1 sequence (P15056 whole entry): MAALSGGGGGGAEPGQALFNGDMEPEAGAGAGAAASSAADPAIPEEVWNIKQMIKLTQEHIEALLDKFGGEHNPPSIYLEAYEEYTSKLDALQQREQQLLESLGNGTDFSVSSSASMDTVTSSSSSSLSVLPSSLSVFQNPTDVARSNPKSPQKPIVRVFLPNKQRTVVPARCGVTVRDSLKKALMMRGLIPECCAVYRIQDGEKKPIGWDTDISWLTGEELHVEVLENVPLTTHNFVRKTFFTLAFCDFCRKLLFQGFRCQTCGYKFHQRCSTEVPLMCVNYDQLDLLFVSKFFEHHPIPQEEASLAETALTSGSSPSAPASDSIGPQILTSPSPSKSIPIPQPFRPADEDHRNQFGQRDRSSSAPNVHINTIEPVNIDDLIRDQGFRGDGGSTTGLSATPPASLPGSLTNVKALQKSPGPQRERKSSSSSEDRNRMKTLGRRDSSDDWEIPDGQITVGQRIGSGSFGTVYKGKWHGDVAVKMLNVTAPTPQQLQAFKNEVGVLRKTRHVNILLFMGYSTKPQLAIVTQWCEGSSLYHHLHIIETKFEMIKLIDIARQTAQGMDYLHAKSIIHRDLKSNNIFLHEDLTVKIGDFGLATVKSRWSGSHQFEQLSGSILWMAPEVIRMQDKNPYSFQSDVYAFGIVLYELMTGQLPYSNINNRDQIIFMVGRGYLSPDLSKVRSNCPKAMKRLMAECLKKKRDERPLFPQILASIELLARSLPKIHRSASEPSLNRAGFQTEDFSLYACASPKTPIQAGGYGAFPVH
Serine/threonine-protein kinase B-raf (Homo sapiens), P15056 [V600E], sequence (P15056 whole entry V600E, the tested form may be a part): as the sequence (P15056 whole entry) above, with V600E counted along it
Serine/threonine-protein kinase pim-1 (Homo sapiens), sequence (P11309 whole entry, looked up, canonical isoform): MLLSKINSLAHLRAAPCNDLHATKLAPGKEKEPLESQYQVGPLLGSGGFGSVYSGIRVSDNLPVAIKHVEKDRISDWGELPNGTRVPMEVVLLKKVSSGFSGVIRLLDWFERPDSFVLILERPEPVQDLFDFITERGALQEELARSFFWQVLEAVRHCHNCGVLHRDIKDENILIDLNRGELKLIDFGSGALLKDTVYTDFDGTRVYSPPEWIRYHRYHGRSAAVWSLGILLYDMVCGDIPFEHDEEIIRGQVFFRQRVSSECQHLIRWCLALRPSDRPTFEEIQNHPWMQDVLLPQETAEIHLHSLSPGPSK
Serine/threonine-protein kinase PAK 1 (Homo sapiens), sequence (Q13153 whole entry, canonical isoform): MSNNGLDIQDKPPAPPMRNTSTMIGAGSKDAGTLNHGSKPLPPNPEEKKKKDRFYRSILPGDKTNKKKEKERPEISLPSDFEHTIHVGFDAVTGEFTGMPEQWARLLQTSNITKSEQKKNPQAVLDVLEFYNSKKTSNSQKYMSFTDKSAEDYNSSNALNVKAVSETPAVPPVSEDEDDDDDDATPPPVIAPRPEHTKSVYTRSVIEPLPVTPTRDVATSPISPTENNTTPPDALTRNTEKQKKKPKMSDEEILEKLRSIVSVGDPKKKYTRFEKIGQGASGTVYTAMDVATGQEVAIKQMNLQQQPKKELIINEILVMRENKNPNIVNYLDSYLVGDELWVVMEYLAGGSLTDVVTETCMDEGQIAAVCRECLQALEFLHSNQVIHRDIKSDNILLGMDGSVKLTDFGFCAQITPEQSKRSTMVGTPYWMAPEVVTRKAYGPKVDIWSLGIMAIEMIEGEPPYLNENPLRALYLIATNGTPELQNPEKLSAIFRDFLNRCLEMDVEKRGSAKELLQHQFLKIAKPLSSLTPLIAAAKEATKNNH
RAF proto-oncogene serine/threonine-protein kinase (Homo sapiens), sequence (P04049 whole entry): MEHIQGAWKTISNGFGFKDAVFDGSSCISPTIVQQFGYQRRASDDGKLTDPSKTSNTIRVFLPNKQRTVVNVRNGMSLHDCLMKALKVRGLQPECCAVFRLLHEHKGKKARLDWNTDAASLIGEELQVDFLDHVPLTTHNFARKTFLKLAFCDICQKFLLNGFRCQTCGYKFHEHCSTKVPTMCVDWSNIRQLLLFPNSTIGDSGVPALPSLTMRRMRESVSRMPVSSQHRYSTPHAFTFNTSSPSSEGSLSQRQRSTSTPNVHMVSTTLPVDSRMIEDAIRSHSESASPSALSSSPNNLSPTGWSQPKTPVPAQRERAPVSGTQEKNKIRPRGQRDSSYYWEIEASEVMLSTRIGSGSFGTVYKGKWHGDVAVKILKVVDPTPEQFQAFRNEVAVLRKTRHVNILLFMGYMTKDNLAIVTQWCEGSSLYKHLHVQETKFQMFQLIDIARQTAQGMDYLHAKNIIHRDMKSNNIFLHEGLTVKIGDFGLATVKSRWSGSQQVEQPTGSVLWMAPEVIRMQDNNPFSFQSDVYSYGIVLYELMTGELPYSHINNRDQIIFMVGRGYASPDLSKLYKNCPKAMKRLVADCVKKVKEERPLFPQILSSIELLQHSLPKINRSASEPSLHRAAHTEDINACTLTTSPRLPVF
Phosphatidylinositol 4,5-bisphosphate 3-kinase catalytic subunit alpha isoform (Homo sapiens), sequence (P42336 whole entry, canonical isoform): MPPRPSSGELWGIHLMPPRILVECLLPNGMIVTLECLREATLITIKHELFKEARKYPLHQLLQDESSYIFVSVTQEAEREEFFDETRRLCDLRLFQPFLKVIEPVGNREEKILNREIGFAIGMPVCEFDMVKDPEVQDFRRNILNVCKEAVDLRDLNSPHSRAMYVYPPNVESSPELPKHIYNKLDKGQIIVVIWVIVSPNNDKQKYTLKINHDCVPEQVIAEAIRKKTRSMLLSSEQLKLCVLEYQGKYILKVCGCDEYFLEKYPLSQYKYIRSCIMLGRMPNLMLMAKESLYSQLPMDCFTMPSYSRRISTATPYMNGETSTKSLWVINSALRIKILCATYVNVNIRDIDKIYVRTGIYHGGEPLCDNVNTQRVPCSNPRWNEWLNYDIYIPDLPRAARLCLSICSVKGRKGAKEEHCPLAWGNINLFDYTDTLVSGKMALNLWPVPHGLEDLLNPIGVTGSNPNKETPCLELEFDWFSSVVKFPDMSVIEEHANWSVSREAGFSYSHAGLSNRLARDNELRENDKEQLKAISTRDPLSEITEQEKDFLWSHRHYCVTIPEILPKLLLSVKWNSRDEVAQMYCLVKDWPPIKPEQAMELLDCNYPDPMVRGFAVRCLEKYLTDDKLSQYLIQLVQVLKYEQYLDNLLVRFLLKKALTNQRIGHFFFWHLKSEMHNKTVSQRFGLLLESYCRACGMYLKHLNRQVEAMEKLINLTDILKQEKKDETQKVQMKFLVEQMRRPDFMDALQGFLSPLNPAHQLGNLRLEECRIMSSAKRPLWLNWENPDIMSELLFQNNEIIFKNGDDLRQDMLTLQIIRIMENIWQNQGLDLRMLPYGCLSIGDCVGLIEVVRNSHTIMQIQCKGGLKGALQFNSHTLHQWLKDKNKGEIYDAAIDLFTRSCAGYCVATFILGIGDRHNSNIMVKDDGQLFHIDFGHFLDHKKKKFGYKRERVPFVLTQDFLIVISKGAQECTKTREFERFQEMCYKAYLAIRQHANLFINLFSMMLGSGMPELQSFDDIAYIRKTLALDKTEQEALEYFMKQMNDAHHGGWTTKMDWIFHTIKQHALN

IC50 [1] [µM] | IC50 [3] [µM] | Compound | other results
0.9 | 0.3 | O=C(/C=C/S(=O)(=O)c1ccc(Cl)cc1)c1ccc(F)cc1 | Ratio IC50 [2]: 2
0.34 | 0.32 | O=S(=O)(Nc1cc(Br)c(O)c2ccccc12)c1cccs1 | 
4 | 0.9 | COc1ccc(C(c2ccc3cccnc3c2O)N2CCOCC2)cc1 (stereo not drawn) | Ratio IC50 [2]: 2
0.59 | 0.52 | O=S(=O)(Nc1cc(Sc2ncn[nH]2)c(O)c2ccccc12)c1c(F)c(F)c(F)c(F)c1F | 
0.4 | 0.6 | Cc1cc(C)c2c(=O)n(C(=O)c3cccs3)sc2n1 | 
5.8 | 3.6 | O=S(=O)(Nc1cc(Sc2ncn[nH]2)c(O)c2ccccc12)c1c(F)ccc(N(Cc2ccccc2)Cc2ccccc2)c1F | 
0.23 | 0.19 | O=C1C(Sc2ncn[nH]2)=C/C(=N\S(=O)(=O)c2cccs2)c2ccccc21 | 
1.47 | 0.72 | O=S(=O)(Nc1cc(Sc2cnn[nH]2)c(O)c2ccccc12)c1cccs1 | 
0.57 | 0.28 | O=S(=O)(Nc1cc(Sc2ccccc2)c(O)c2ccccc12)c1cccs1 | 
0.17 | 0.12 | O=S(=O)(Nc1cc(Sc2ncc[nH]2)c(O)c2ccccc12)c1cccs1 | Ratio IC50 [2]: 2
0.8 |  | Oc1c(C(Nc2ccccn2)c2ccco2)cc(Cl)c2cccnc12 (stereo not drawn) | 
0.22 | 0.08 | O=S(=O)(Nc1cc(Sc2nnc[nH]2)c(O)c2ccccc12)c1ccc(-c2ccccc2)cc1 | 
 |  | O=S(=O)(Nc1cc(Sc2ncn[nH]2)c(O)c2ccccc12)c1ccc(-c2ccccc2)cc1 | Activity [4]: Active; Activity [5]: 75%; Activity [6]: inactive; Activity [7]: < 10%; Ratio IC50 [2]: 2; Activity [8]: 75%; Activity [9]: 75%; Activity [10]: inactive; Activity [11]: 75%; Activity [12]: 75%; Activity [13]: < 10%; Activity [14]: 60%; Activity [15]: 75%; inhibition [16]: Active
2.1 | 1.6 | CCCCCCCCCCS(=O)(=O)Nc1cc(Sc2nnc[nH]2)c(O)c2ccccc12 | 
0.35 | 0.19 | O=S(=O)(Nc1cc(Sc2ccccn2)c(O)c2ccccc12)c1cccs1 | 
0.27 | 0.14 | CC(=O)N1CCc2cc(S(=O)(=O)Nc3cc(Sc4nc[nH]n4)c(O)c4ccccc34)ccc21 | 
0.32 | 0.25 | Cn1nnnc1Sc1cc(NS(=O)(=O)c2cccs2)c2ccccc2c1O | 
0.4 | 0.15 | O=S(=O)(Nc1cc(Sc2nc[nH]n2)c(O)c2ccccc12)c1ccc2ccccc2c1 | 
 |  | CC(=O)Nc1ccc(S(=O)(=O)Nc2cc(Sc3ncn[nH]3)c(O)c3ccccc23)cc1 | Ratio IC50 [2]: 2
9 | 6.1 | O=S(=O)(Nc1ccc(O)c2ccccc12)c1cccs1 | 
1.66 | 0.72 | CCCCCCCCS(=O)(=O)Nc1cc(Sc2nnc[nH]2)c(O)c2ccccc12 | 
 | 0.14 | CC(=O)Nc1ccc(S(=O)(=O)Nc2cc(Sc3nc[nH]n3)c(O)c3ccccc23)cc1 | 
3 | 0.7 | COc1cc(C(Nc2ccccn2)c2cc(Cl)c3cccnc3c2O)cc(Br)c1O (stereo not drawn) | Ratio IC50 [2]: 2
0.68 | 0.67 | O=C1CCC(=O)N1c1ccc(F)c(S(=O)(=O)Nc2cc(Sc3ncn[nH]3)c(O)c3ccccc23)c1F | 
0.45 | 0.38 | O=S(=O)(Nc1cc(Cl)c(O)c2ccccc12)c1cccs1 | 
0.19 | 0.21 | O=S(=O)(Nc1cc(Sc2nc[nH]n2)c(O)c2ccccc12)c1ccc(C(F)(F)F)cc1 | 
2 | 0.8 | Oc1c(C(Nc2cccnc2)c2ccsc2)ccc2cccnc12 (stereo not drawn) | Ratio IC50 [2]: 2
